Compound activity from PubChem.
Only a selection was taken, and hits are over-represented in it overall.
Insulin prom act: TRM-6 insulin promoter activation; TRM-6 cells (human fetal islet line), insulin promoter eGFP reporter, imaging; plate-scaled: unstimulated 0, stimulated control 100; activation, % at 2 µM; actives 0.81% (n = 130,000); AID 1296;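 active = activation at 2 µM above a set limit, confirmed on inspection of the cell images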;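 note: share of cells whose green reporter signal exceeds an intensity cutoff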
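Material: TRM-6 insulin promoter–eGFP reporter cells. Buffer or medium: Low-glucose (5.5 mM) medium with tamoxifen. Probe or stimulus: tamoxifen at 0.75 µM added at seeding for reporter induction. Times: tamoxifen pre-incubation 15 h overnight, then compound exposure 48 h at 37 °C. Detection: high-content imaging of fixed cells with Hoechst nuclear stain.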
A number is an active result; n = inactive; [ ] = another dose, or the depositor's remark.

SMILES	Insulin prom act
Cc1cccc(-c2n[nH]c(=S)n2/N=C/c2ccc(C)s2)c1	n
O=C(CSc1ccc(-c2ccco2)nn1)Nc1ccccc1	n
O=C1C(=O)N(CCN2CCOCC2)C(c2ccncc2)/C1=C(/O)c1ccc2c(c1)OCO2 (centres undefined)	n
CCCCN1C(=O)C(=O)N(c2ccccc2)C1=S	n
CCn1c(SCC(=O)N2CCCC(C)C2)nnc1-c1ccc(S(=O)(=O)N2CCN(C)CC2)cc1 (centres undefined)	81
Cc1ccc(S(=O)(=O)N(CCC#N)C2CCCCC2)c2nsnc12	n
CCN(CC)CCCN1C(=O)C(O)=C(C(C)=O)C1c1cccc(OC)c1 (centres undefined)	n
COc1cc(OC)cc(-c2nnc(SCC(=O)Nc3cc(C)on3)o2)c1	113
COC(=O)c1[nH]c2cc(C)ccc2c1NC(=O)CN1CCCc2ccccc21	191
Cc1ccc2nc(/C(C#N)=C\c3ccc(Oc4ccc([N+](=O)[O-])cn4)cc3)[nH]c2c1	n
CCc1c(C)nc(N)n2c(SCC(=O)N3CCCC(C)C3)nnc12 (centres undefined)	181.8
CCCNc1nc(N)nc(-c2cc(Cl)ccc2OC)n1	n
CC1CC(OCC(O)CN2CCN(Cc3ccccc3)CC2)CC(C)(C)C1 (centres undefined)	n
CS(=O)(=O)N1CCN(C(=O)c2cc(-c3ccccc3)nc3ccccc23)CC1	n
COc1cc(OC)cc(-c2nnc(SCC(=O)N3CCOCC3)o2)c1	n
O=C(Cc1ccccc1)NN1C(=O)C2C3C=CC(C3)[C@@H]2C1=O (some centres undefined)	n
CCNC(=O)CC1C(=O)N(c2ccccc2)C(=O)N1CCc1ccc(OC)c(OC)c1 (centres undefined)	n
O=C(Nc1ccccc1-c1nnn(CC(=O)N2CCOCC2)n1)c1ccccc1F	n
C#CC[N+](C)(C)C(C#Cc1ccccc1)CC=C (centres undefined)	n
N#CCCn1ncn(-c2ccccc2)c1=S	173.3
O=C1c2ccccc2C(=O)N1OCCOCCOCCBr	n
Cc1ccc(S(=O)(=O)NCCOc2nc(N3CCOCC3)nc(N3CCOCC3)n2)cc1	n
C/C(=N\NS(=O)(=O)c1ccc(Cl)cc1)c1ccc(O)cc1	n
CCNc1nc(N)nc(-c2cc(Cl)ccc2O)n1	n
O=C(CSc1nc2c(sc3ccccc32)c(=O)n1CCCN1CCCC1)NCc1ccco1	n
SMILES	Insulin prom act
COc1cccc2c1C(=O)c1c(O)c3c(c(O)c1C2=O)C[C@@](O)(C(C)=O)C[C@@H]3O[C@H]1C[C@H](N)[C@H](O)[C@H](C)O1	354
COc1ccc(F)cc1S(=O)(=O)NC1CCCC1	82.9
Cc1cccc(NC(=O)c2ccc(C(=O)c3ccccc3)o2)c1	n
Cc1cc(C)c(NC(=O)CSc2nnc(-c3ccncc3)n2Cc2ccco2)c(Cl)c1	n
COC(=O)c1[nH]c2ccc(C)cc2c1NC(=O)Nc1ccccc1OC	n
CCCCC(SCC(=O)Nc1ccccc1)C(=O)O (centres undefined)	n
CC(C)(C)OC(=O)N[C@@H](Cc1ccccc1)c1nnc(SCC(=O)c2ccc(Cl)cc2)o1	506.7
Cc1ccc(S(=O)(=O)N2CCN(CC(=O)NC3CCCc4ccccc43)CC2)c(C)c1 (centres undefined)	n
COC(=O)c1ccc(S(=O)(=O)NNC(=O)COc2ccc(C)cc2)cc1	n
COc1ccc(N(C(=O)Cn2nnc3ccccc32)C(C(=O)NC(C)(C)C)c2ccc(OC)c(O)c2)cc1 (centres undefined)	n
COc1ccc(C2(C(=O)N3CCOCC3)CCOCC2)cc1OC	n
COc1ccc(-n2c(C(C)n3nc(C)c([N+](=O)[O-])c3C)n[nH]c2=S)cc1 (centres undefined)	515
Cc1ccc(Cn2nnc3c(=O)n(CC(=O)NCc4ccccc4)cnc32)cc1	n
O=C1c2ccccc2C(=O)N1CCCc1c[nH]c2ccc(Cl)cc12	n
CCN1C(c2ccccc2)=C(c2ccccc2)S/C1=C\C=C1/SC(=S)N(C)C1=O	n
Cc1ccc(Oc2ccc(NC(=O)CCC(=O)OCC(=O)c3cccs3)cc2)cc1C	n
Cc1cccc(NC(=O)CN2NS(=O)(=O)c3ccccc3C2=O)c1	n
CCN(CC(=O)NCc1cccs1)S(=O)(=O)c1ccc(C(C)C)cc1	n
COC(=O)c1cn(NC(=O)c2ccc([N+](=O)[O-])c(C)c2)c(=O)c2ccccc12	320.5
COc1ccccc1N1CCN(S(=O)(=O)c2ccc3c4c(cccc24)C(=O)N3C)CC1	n
CC(=O)OCCCN1c2ccccc2Nc2nnc(-c3ccccc3)cc21	n
Cc1nc2ccc([N+](=O)[O-])cc2s1	n
CCOC(=O)c1c(C)oc2cc3c(C(=O)OCC)c(C)oc3cc12	n
COc1ccccc1/C=N/NC(=O)c1ccc(Br)cc1	n
O=C(CN(Cc1cccs1)C(=O)CNS(=O)(=O)c1ccc(F)cc1)NCc1ccco1	171
SMILES	Insulin prom act
Cc1cc(NC(=O)CCC(=O)N(Cc2cccs2)C(C(=O)NC2CCCC2)c2cccnc2)no1 (centres undefined)	n
O=C(CSc1nncs1)NC(=O)NC1CCCC1	n
COc1nc(Nc2ccc([N+](=O)[O-])cc2)nc(NC(C)C)n1	n
CNc1c([N+](=O)[O-])cnn1-c1ccccn1	n
OCc1nc2ccccc2n1CCCOc1ccccc1	n
CC(C)CNC(=O)CSc1nc2nn(-c3ccccc3)c(=O)c-2c2n1CCCCC2	467
O=C(Nc1ccc(NS(=O)(=O)c2ccccc2)cc1)c1cccnc1	n
O=C(O)CCC(=O)NNC(=O)c1ccc(Br)cc1	n
